How the values were obtained:
[1] = system: HepG2; assay: Antiproliferative activity against human HepG2 cells after 48 hrs by MTT assay; format: functional, cell-based; details: HepG2, 48 h
[2] = system: MCF7; assay: Antiproliferative activity against human MCF7 cells after 48 hrs by MTT assay; format: functional, cell-based; details: MCF7, 48 h
Method in brief: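 Cells seeded at 30,000 per well, grown 24 h at 37 °C, 5% CO2, then exposed to 5-fold serial dilutions of compound (dissolved in 1% DMSO) for 48 h under same conditions. MTT added at 5 mg/mL; after lysis, absorbance read at 570 nm 4 h later. IC50 taken from exponential viability-versus-concentration curve relative to untreated controls.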

[3] = system: HepG2; assay: Potency index, ratio of erlotinib IC50 to compound IC50 for human HepG2 cells; format: functional

SMILES	IC50 [1] [µM]	IC50 [2] [µM]	Ratio IC50 [3]
O=C(CN1CCOCC1)Nc1ccc2ncnc(Nc3ccc(OCc4cccc(F)c4)cc3)c2c1	> 100	> 100	–
O=C(CN1CCCCC1)Nc1ccc2ncnc(Nc3ccc(Cl)cc3)c2c1	16	> 100	–
O=C(CN1CCCC1)Nc1ccc2ncnc(Nc3ccc(Cl)c(C(F)(F)F)c3)c2c1	> 100	> 100	–
CN1CCN(CC(=O)Nc2ccc3ncnc(Nc4ccc(Cl)cc4)c3c2)CC1	> 100	15	–
O=C(CN1CCCC1)Nc1ccc2ncnc(Nc3cccc(Cl)c3)c2c1	> 100	> 100	–
O=C(CN1CCOCC1)Nc1ccc2ncnc(Nc3ccc(Cl)c(C(F)(F)F)c3)c2c1	> 100	> 100	–
O=C(CN1CCCCC1)Nc1ccc2ncnc(Nc3ccc(Br)cc3)c2c1	> 100	> 100	–
O=C(CN1CCCCC1)Nc1ccc2ncnc(Nc3cccc(C(F)(F)F)c3)c2c1	> 100	> 100	–
O=C(CN1CCOCC1)Nc1ccc2ncnc(Nc3cccc(Cl)c3)c2c1	> 100	> 100	–
CN1CCN(CC(=O)Nc2ccc3ncnc(Nc4ccc(Br)cc4)c3c2)CC1	> 100	> 100	–
O=C(CN1CCCC1)Nc1ccc2ncnc(Nc3ccc(Cl)cc3)c2c1	18	16	–
O=C(CN1CCCCC1)Nc1ccc2ncnc(Nc3ccc(Cl)c(C(F)(F)F)c3)c2c1	> 100	> 100	–
CN1CCN(CC(=O)Nc2ccc3ncnc(Nc4cccc(Br)c4)c3c2)CC1	25.3	10	–
O=C(CN1CCCC1)Nc1ccc2ncnc(Nc3ccc(OCc4cccc(F)c4)cc3)c2c1	25.1	25	–
CN1CCN(CC(=O)Nc2ccc3ncnc(Nc4ccc(Cl)c(C(F)(F)F)c4)c3c2)CC1	25.3	> 100	–
CN1CCN(CC(=O)Nc2ccc3ncnc(Nc4cccc(Cl)c4)c3c2)CC1	> 100	> 100	–
O=C(CN1CCCC1)Nc1ccc2ncnc(Nc3cccc(Br)c3)c2c1	> 100	12	–
O=C(CN1CCCC1)Nc1ccc2ncnc(Nc3cccc(C(F)(F)F)c3)c2c1	25.2	> 100	–
O=C(CN1CCOCC1)Nc1ccc2ncnc(Nc3ccc(Br)cc3)c2c1	> 100	> 100	–
O=C(CN1CCOCC1)Nc1ccc2ncnc(Nc3cccc(Br)c3)c2c1	19	15	–

The next lines start with results.

IC50 [1] [µM]	IC50 [2] [µM]	SMILES	Ratio IC50 [3]
> 100	15	O=C(CN1CCOCC1)Nc1ccc2ncnc(Nc3cccc(C(F)(F)F)c3)c2c1	–
16	3	O=C(CN1CCCCC1)Nc1ccc2ncnc(Nc3cccc(Br)c3)c2c1	–
> 100	> 100	O=C(CN1CCCC1)Nc1ccc2ncnc(Nc3ccc(OCc4ccccc4)cc3)c2c1	–
> 100	> 100	O=C(CN1CCOCC1)Nc1ccc2ncnc(Nc3ccc(Cl)cc3)c2c1	–
12	> 100	O=C(CN1CCCCC1)Nc1ccc2ncnc(Nc3cccc(Cl)c3)c2c1	2
> 100	> 100	O=C(CN1CCCC1)Nc1ccc2ncnc(Nc3ccc(Br)cc3)c2c1	–
> 100	> 100	CN1CCN(CC(=O)Nc2ccc3ncnc(Nc4cccc(C(F)(F)F)c4)c3c2)CC1	–
> 100	25	O=C(CN1CCOCC1)Nc1ccc2ncnc(Nc3ccc(OCc4ccccc4)cc3)c2c1	–

Source: ChEMBL document CHEMBL4152342, “Novel series of 6-(2-substitutedacetamido)-4-anilinoquinazolines as EGFR-ERK signal transduction inhibitors in MCF-7 breast cancer cells” (Eur J Med Chem, 2018)
